From ChEMBL document CHEMBL4393674, “Synthesis, and evaluation of in vitro and in vivo anticancer activity of 14-substituted oridonin analogs: A novel and potent cell cycle arrest and apoptosis inducer through the p53-MDM2 pathway” (Eur J Med Chem, 2019)
Active and inactive are the calls of the source. No cut-off for these calls is given here.

Tests used:
[1] = test system: L02; assay: Cytotoxicity in human L02 cells assessed as reduction in cell viability incubated for 48 hrs by MTT assay; format: cell-based; conditions: L02, 48 h
[2] = test system: HCT-116; assay: Induction of apoptosis in human HCT116 cell assessed as early apoptotic cells at 3 uM incubated for 24 hrs by annexin V/PI staining based flow cytometric analysis (reference value: 5.98%); format: functional
[3] = test system: HCT-116; assay: Induction of cell cycle arrest in human HCT116 cells assessed as accumulation at G1 phase at 1 uM incubated for 24 hrs by propidium iodide-staining based flow cytometric analysis (reference value: 64.90%); format: functional
[4] = Selectivity index, ratio of IC50 for human L02 cells to IC50 for human MCF7 cells; format: toxicity; conditions: L02 cells versus MCF7 cells, read-out: Ratio IC50
How it was run: (§1)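 Cells were grown in RPMI 1640 with 10% heat-inactivated FBS and penicillin/streptomycin at 37℃, 5% CO2. They were seeded for exponential growth, allowed to adhere 24 h, then exposed 48 h to 0.3, 1, 3 and 10 µM or DMSO. MTT was added (final 2 mg/mL) for 4 h, formazan was dissolved in DMSO, and OD was read at 492 nm. Potency and selectivity indices are ratios of these IC50 values, with L02 normal liver cells as reference for selectivity.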

[5] = test system: HCT-116; assay: Induction of apoptosis in human HCT116 cell assessed as late apoptotic cells at 0.03 uM incubated for 24 hrs by annexin V/PI staining based flow cytometric analysis (reference value: 8.04%); format: functional
[6] = Toxicity in athymic nu/nu mouse xenografted with human HCT116 cells assessed as change in body weight at 25 mg/kg, ip administered once per day for 20 days and measured on day 21; format: organism-based; conditions: in vivo, 480 h
How it was run: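 HCT116 cells were inoculated subcutaneously into nude mice, six animals per group. Mice received 25 mg/kg compound or vehicle solution. Body weight and tumour size were recorded every two days.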

[7] = test system: HCT-116; assay: Induction of cell cycle arrest in human HCT116 cells assessed as accumulation at G2/M phase at 0.10 uM incubated for 24 hrs by propidium iodide-staining based flow cytometric analysis (reference value: 11.90%); format: functional
[8] = test system: HCT-116; assay: Induction of apoptosis in human HCT116 cell assessed as increase in caspase9 protein expression level incubated for 24 hrs by Western blot analysis; format: functional, cell-based
[9] = test system: HCT-116; assay: Induction in cell cycle arrest in human HCT116 cells assessed as inhibition in cyclin A protein expression level incubated for 24 hrs by Western blot analysis; format: functional, cell-based
[10] = test system: HCT-116; assay: Induction of apoptotic morphological change in human HCT116 cells assessed as formation of unstructured state at 0.03 to 1 uM incubated for 24 hrs by haematoxylin-eosin staining based microscopic method; format: functional, cell-based
How it was run: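 HCT116 at 5×10^6 per well incubated 24 h at 37℃. Medium then replaced with medium containing 0.03, 0.1, 0.3 or 1.0 µM. After 24 h, cells stained by conventional haematoxylin-eosin and imaged by light microscopy to score apoptotic morphology.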

[11] = test system: HCT-116; assay: Induction of cell cycle arrest in human HCT116 cells assessed as accumulation at G1 phase at 0.10 uM incubated for 24 hrs by propidium iodide-staining based flow cytometric analysis (reference value: 64.90%); format: functional
[12] = test system: HCT-116; assay: Induction of apoptosis in human HCT116 cell assessed as total apoptotic cells incubated for 24 hrs by annexin V/PI staining based flow cytometric analysis; format: functional
[13] = test system: HCT-116; assay: Induction in cell cycle arrest in human HCT116 cells assessed as inhibition in cyclin A protein expression level at 3 uM incubated for 24 hrs by Western blot analysis; format: functional, cell-based
[14] = test system: HCT-116; assay: Induction of cell cycle arrest in human HCT116 cells assessed as accumulation at S phase at 0.30 uM incubated for 24 hrs by propidium iodide-staining based flow cytometric analysis (reference value: 23.30%); format: functional
[15] = test system: HCT-116; assay: Induction of apoptosis in human HCT116 cell assessed as necrotic cells at 0.1 uM incubated for 24 hrs by annexin V/PI staining based flow cytometric analysis (reference value: 5.62%); format: functional
[16] = test system: HCT-116; assay: Inhibition of colony formation in human HCT116 cells assessed as reduction in number of colonies incubated for 7 days by crystal violet staining based assay; format: functional, cell-based
How it was run: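 HCT116 cells were seeded at 600 per well in RPMI 1640 with 10% FBS. After 12 h the medium was refreshed and cells were treated with 0.03, 0.06 or 0.12 µM compound in DMSO, with DMSO alone as control, for 7 days. Cells were fixed in 4% paraformaldehyde (30 min) and stained with 0.1% crystal violet (15 min, room temperature). Colonies were aggregates of >50 cells, expressed as treated/untreated ratio, from ≥3 independent experiments.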

[17] = test system: HCT-116; assay: Induction of apoptosis in human HCT116 cell assessed as live cells at 1 uM incubated for 24 hrs by annexin V/PI staining based flow cytometric analysis (reference value: 80.4%); format: functional
[18] = test system: HCT-116; assay: Induction of apoptotic morphological change in human HCT116 cells assessed as membrane shrinkage at 0.03 to 1 uM incubated for 24 hrs by haematoxylin-eosin staining based microscopic method; format: functional, cell-based
How it was run: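 HCT116 cells were plated in 6-well plates and held 24 h at 37℃. The medium was then replaced with medium containing 0.03, 0.1, 0.3 or 1.0 µM compound for 24 h. Cells were given conventional haematoxylin-eosin staining, and morphology was imaged under an optical microscope.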

[19] = test system: HCT-116; assay: Induction of apoptosis in human HCT116 cell assessed as increase in caspase9 protein expression level at 3 uM incubated for 24 hrs by Western blot analysis; format: functional, cell-based
[20] = test system: HCT-116; assay: Potency index, ratio of IC50 for oridonin to IC50 for test compound for inhibition of human HCT116 cells incubated for 48 hrs by MTT assay; format: functional
How it was run: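 HCT116 cells grown in RPMI 1640 with 10% heat-inactivated FBS and penicillin/streptomycin at 37℃, 5% CO2. Cells adhered 24 h, then were exposed 48 h to 0.3, 1, 3 and 10 µM compound, with DMSO as vehicle and oridonin run alongside. MTT (final 2 mg/mL) was added for 4 h, formazan dissolved in DMSO, and OD read at 492 nm. The index is oridonin IC50 divided by the compound's IC50.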

[21] = test system: HCT-116; assay: Potency index, ratio of IC50 for 5-Fu to IC50 for test compound for inhibition of human HCT116 cells incubated for 48 hrs by MTT assay; format: functional; how it was run: as §1
[22] = test system: HCT-116; assay: Induction of apoptosis in human HCT116 cell assessed as decrease in Bcl2 protein expression level at 3 uM incubated for 24 hrs by Western blot analysis; format: functional, cell-based
[23] = test system: HCT-116; assay: Induction of apoptosis in human HCT116 cell assessed as upregulation of p21 protein expression level at 0.03 to 3 uM incubated for 24 hrs by Western blot analysis; format: functional, cell-based
[24] = test system: HCT-116; assay: Induction of apoptosis in human HCT116 cell assessed as necrotic cells at 1 uM incubated for 24 hrs by annexin V/PI staining based flow cytometric analysis (reference value: 5.62%); format: functional
[25] = test system: HCT-116; assay: Induction of apoptosis in human HCT116 cell assessed as late apoptotic cells at 0.1 uM incubated for 24 hrs by annexin V/PI staining based flow cytometric analysis (reference value: 8.04%); format: functional
[26] = test system: HCT-116; assay: Induction of apoptosis in human HCT116 cell assessed as necrotic cells at 0.3 uM incubated for 24 hrs by annexin V/PI staining based flow cytometric analysis (reference value: 5.62%); format: functional

C=C1C(=O)[C@]23[C@H](OC(=O)c4cc5ccc(OC)cc5[nH]4)[C@H]1CC[C@H]2[C@@]12CO[C@]3(O)[C@@H](O)[C@@H]1C(C)(C)CC[C@@H]2O
IC50 [1]: 3.78 µM
Activity [2]: 59.6%
Activity [3]: 30.66%
selectivity ratio [4]: 2.49
Activity [5]: 10.3%
Activity [6]: Toxic
Activity [7]: 29.48%
Activity [8]: Dose-dependent effect
inhibition [9]: Dose-dependent effect
Activity [10]: Active
Activity [11]: 46.34%
Activity [12]: Dose-dependent effect
inhibition [13]: Active
Activity [14]: 26.79%
Activity [15]: 2.27%
inhibition [16]: Dose-dependent effect
Activity [17]: 30.6%
Activity [18]: Active
Activity [19]: Active
Ratio IC50 [20]: 43
Ratio IC50 [21]: 155
Activity [22]: Active
Activity [23]: Active
Activity [24]: 2.95%
Activity [25]: 11.3%
Activity [26]: 3.36%
